For series [1], the system named is Norovirus. The series is described as follows: Antiviral activity against Norovirus infected in HG23 cells assessed as inhibition of viral replication at 24 hrs by qRT-PCR analysis. It is filed as functional. The following applies: read-out: ED50 (the source's name). The method, boiled down:
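Norwalk virus replicon-bearing HG23 cells were treated with compound, and NV genome levels were quantified by qRT-PCR at 24 h post-treatment. ED50 was derived from the reduction in genome levels. Values are the average of two independent experiments ± standard deviation.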

The subject of series [2] is Norovirus. As to the kind of experiment: Inhibition of Norovirus 3C protease.
The nature of series [3]: Cytotoxicity against human HG23 cells at 48 hrs. The series is classed as cell-based. The following applies: for CC50 at 48 h: HG23 cells, read-out: TD50; for CC50: hg23, 48 h, 48 h, read-out: TD50 (the source's name). Summed up: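 Norwalk virus replicon-harboring HG23 cells were treated with compound for 48 h, then assayed with a commercial cell cytotoxicity kit. The median toxic dose (TD50) was calculated from this read-out. Values are the average of two independent experiments ± standard deviation.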

Series [4] in a line: Therapeutic index, ratio of TD50 for human HG23 cells to ED50 for Norovirus infected in HG23 cells. The series is classed as cell-based. The conditions noted are these: for selectivity ratio: HG23 cells, read-out: Ratio TD50/ED50; for Ratio TD50/ED50: hg23. The method, boiled down:
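TD50 in HG23 replicon cells was measured with a cell cytotoxicity assay kit after 48 h of treatment. […] The index is TD50 divided by ED50.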

Calls of active or inactive are those of the source. No cut-off for these calls is given here.

With `O=C(O)C1CCN(C(=O)CNS(=O)(=O)NCc2cccc(Oc3ccccc3)c2)CC1`, in the series on Norovirus [1] (Norovirus, HG23, 24 h), the EC50 is > 10 µM. Further, in the series on Norovirus [2], the inhibition entry was “inactive”.
`O=S1(=O)NCCN1Cc1cccc(Oc2ccccc2)c1`: the EC50 in the series on Norovirus [1] (Norovirus, HG23, 24 h) is 4.1 µM.
With `COC(=O)C1CCC(NC(=O)CNS(=O)(=O)NCc2cccc(Oc3ccccc3)c2)CC1` (configuration not stated), the EC50 in the series on Norovirus [1] (Norovirus, HG23, 24 h) is > 10 µM. Also, the CC50 at 48 h in series [3] turned out to be 75 µM. Also, the inhibition entry in the series with Norovirus [2] was “inactive”.
Take `COC(=O)CNS(=O)(=O)NCc1cccc(Oc2ccccc2)c1`: the EC50 with Norovirus [1] (Norovirus, HG23, 24 h) was > 10 µM. The inhibition result in the series with Norovirus [2] is “inactive”.
For the compound `O=C(CN(Cc1ccccc1)S(=O)(=O)NCc1cccc(Oc2ccccc2)c1)NCCN1CCOCC1` [listing 1 of 3 here], the EC50 in the series on Norovirus [1] is 3.9 µM. For the same compound, the CC50 in series [3] amounted to 55 µM.
As for `O=C(CNS(=O)(=O)NCc1cccc(Oc2ccccc2)c1)N1CCN(Cc2ccccc2)CC1` [listing 1 of 2 here], the EC50 with Norovirus [1] (Norovirus, HG23, 24 h) stood at 5.5 µM. For the same compound, in series [3], the CC50 at 48 h amounted to 145 µM. For the same compound, in series [4], the selectivity ratio was determined as 26.
`O=C(CNS(=O)(=O)NCc1cccc(Oc2ccccc2)c1)NCCc1ccccc1`: the EC50 in the series on Norovirus [1] (Norovirus, HG23, 24 h) was > 10 µM. Also, the inhibition result with Norovirus [2] was “inactive”.
In the case of `O=C(CN(Cc1ccccc1)S(=O)(=O)NCc1cccc(Oc2ccccc2)c1)NCCN1CCOCC1` [listing 2 of 3 here], the inhibition result in the series on Norovirus [2] is “inactive”.
For `O=C(CNS(=O)(=O)NCc1cccc(Oc2ccccc2)c1)NCCN1CCOCC1` [listing 1 of 3 here], the EC50 with Norovirus [1] was 5.1 µM. Besides, the CC50 in series [3] came out at 330 µM. Moreover, the selectivity ratio in series [4] is 65.
As for `O=C(CNS(=O)(=O)NCc1cccc(Oc2ccccc2)c1)NCCN1CCOCC1` [listing 2 of 3 here], the EC50 in the series on Norovirus [1] (Norovirus, HG23, 24 h) came out at 8.5 µM. In addition, the CC50 at 48 h in series [3] turned out to be 165 µM.
With `O=S1(=O)N(CCN2CCOCC2)CCN1Cc1cccc(Oc2ccccc2)c1`, in the series on Norovirus [1] (Norovirus, HG23, 24 h), the EC50 is 4.2 µM. For the same compound, the CC50 at 48 h in series [3] was 51 µM.
Take `CC(NS(=O)(=O)NCc1cccc(Oc2ccccc2)c1)C(=O)NCCN1CCOCC1` (racemic; 7b): the inhibition result in the series with Norovirus [2] is “inactive”.
For the compound `CCOC(=O)N1CCN(C(=O)CNS(=O)(=O)NCc2cccc(Oc3ccccc3)c2)CC1`, the EC50 with Norovirus [1] (Norovirus, HG23, 24 h) was found to be 8.2 µM. In series [3], the CC50 at 48 h was 130 µM. Further, the inhibition result with Norovirus [2] is “inactive”.
Take `CN(CC(=O)NCCN1CCOCC1)S(=O)(=O)NCc1cccc(Oc2ccccc2)c1` [listing 1 of 2 here]: the EC50 with Norovirus [1] (Norovirus, HG23, 24 h) turned out to be 5.2 µM. In addition, in series [3], the CC50 at 48 h came to 320 µM. The “Ratio TD50/ED50” value in series [4] turned out to be 63.
As to `O=C(CNS(=O)(=O)NCc1cccc(Oc2ccccc2)c1)NC1CCC(C(=O)O)CC1` (configuration not stated), the EC50 in the series with Norovirus [1] (Norovirus, HG23, 24 h) was > 10 µM. Also, the inhibition result in the series on Norovirus [2] is “inactive”.
For `O=C(O)CCCCN1CCN(Cc2cccc(Oc3ccccc3)c2)S1(=O)=O`, in the series on Norovirus [1] (Norovirus, HG23, 24 h), the EC50 amounted to 6.1 µM.
Take `O=C(CNS(=O)(=O)NCc1cccc(Oc2ccccc2)c1)NCc1ccccc1`: the EC50 in the series with Norovirus [1] (Norovirus, HG23, 24 h) worked out at 8.1 µM. In series [3], the CC50 at 48 h was determined as 47 µM. Moreover, in the series with Norovirus [2], the inhibition entry was “inactive”.
Consider `O=C(CNS(=O)(=O)NCc1cccc(Oc2ccccc2)c1)NCc1ccco1`, for which the EC50 in the series with Norovirus [1] (Norovirus, HG23, 24 h) is > 10 µM. Besides, in the series on Norovirus [2], the inhibition entry is “inactive”.
On to `CSCCC(NS(=O)(=O)NCc1cccc(Oc2ccccc2)c1)C(=O)NCCN1CCOCC1` (racemic; 6d) [listing 1 of 2 here], for which the EC50 with Norovirus [1] (Norovirus, HG23, 24 h) was 4.5 µM. For the same compound, the CC50 at 48 h in series [3] is 124 µM. Also, in series [4], the selectivity ratio is > 27.
`CCCC(NS(=O)(=O)NCc1cccc(Oc2ccccc2)c1)C(=O)NCCN1CCOCC1` (racemic): the EC50 in the series with Norovirus [1] (Norovirus, HG23, 24 h) was > 10 µM. Moreover, the inhibition result in the series with Norovirus [2] was “inactive”.
As for `CSCCC(NS(=O)(=O)NCc1cccc(Oc2ccccc2)c1)C(=O)NCCN1CCOCC1.Cl` (racemic; 7d), the CC50 in series [3] is 230 µM. The “Ratio TD50/ED50” value in series [4] worked out at 54.
As for `O=C(CNS(=O)(=O)NCc1cccc(Oc2ccccc2)c1)N1CCN(Cc2ccccc2)CC1` [listing 2 of 2 here], the inhibition result in the series with Norovirus [2] is “inactive”.
With `O=C(CNS(=O)(=O)NCc1cccc(Oc2ccccc2)c1)NCCN1CCOCC1` [listing 3 of 3 here], in the series on Norovirus [2], the inhibition result was “inactive”.
Take `O=C(CN(Cc1ccccc1)S(=O)(=O)NCc1cccc(Oc2ccccc2)c1)NCCN1CCOCC1` [listing 3 of 3 here]: the EC50 in the series on Norovirus [1] (Norovirus, HG23, 24 h) stood at 3.8 µM. Moreover, the CC50 at 48 h in series [3] amounted to 45 µM.
Regarding `CC(NS(=O)(=O)NCc1cccc(Oc2ccccc2)c1)C(=O)NCCN1CCOCC1` (racemic; 6b) [listing 1 of 2 here], in the series on Norovirus [2], the inhibition result is “inactive”.
Take `CN(CC(=O)NCCN1CCOCC1)S(=O)(=O)NCc1cccc(Oc2ccccc2)c1` [listing 2 of 2 here]: the inhibition result in the series on Norovirus [2] is “inactive”.
As for `COC(=O)C1CCN(C(=O)CNS(=O)(=O)NCc2cccc(Oc3ccccc3)c2)CC1`, in the series with Norovirus [1] (Norovirus, HG23, 24 h), the EC50 was > 10 µM. Also, in the series with Norovirus [2], the inhibition result was “inactive”.
Consider `CN(CC(=O)NCCN1CCOCC1)S(=O)(=O)NCc1cccc(Oc2ccccc2)c1.Cl`, for which the EC50 with Norovirus [1] stood at 10.1 µM. In addition, the CC50 in series [3] is 235 µM. Further, the “Ratio TD50/ED50” value in series [4] is on record as 24.
`Cl.O=C(CNS(=O)(=O)NCc1cccc(Oc2ccccc2)c1)N1CCN(Cc2ccccc2)CC1`: the EC50 with Norovirus [1] amounted to 5.7 µM. In series [3], the CC50 came out at 120 µM. The “Ratio TD50/ED50” value in series [4] is 21.
As to `CSCCC(NS(=O)(=O)NCc1cccc(Oc2ccccc2)c1)C(=O)NCCN1CCOCC1` (racemic; 7d), in the series with Norovirus [2], the inhibition result was “inactive”.
Take `CSCCC(NS(=O)(=O)NCc1cccc(Oc2ccccc2)c1)C(=O)NCCN1CCOCC1` (racemic; 6d) [listing 2 of 2 here]: the inhibition entry in the series with Norovirus [2] was “inactive”.
Consider `CC(NS(=O)(=O)NCc1cccc(Oc2ccccc2)c1)C(=O)NCCN1CCOCC1` (racemic; 6b) [listing 2 of 2 here], for which the EC50 with Norovirus [1] (Norovirus, HG23, 24 h) is > 10 µM.

Values taken from ChEMBL document CHEMBL1955792, “Potent norovirus inhibitors based on the acyclic sulfamide scaffold” (Bioorg Med Chem, 2012).
